Here are results for 24 compounds from ChEMBL document CHEMBL3244036, “Inhibition of beef-brain and dog-heart (Na+ + k+) activated adenosine triphosphatase by carbon-3 branched cardenolides” (J Med Chem, 1978).

Structures are written as SMILES.

Assay [1] is filed under the species Bos taurus. Put plainly: Inhibition of beef-brain Na(+)/K(+) ATPase assessed as oxidation of NADH using ATP substrate preincubated for 5 mins. The method in brief:
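Microsomal enzyme from frozen, partially thawed beef brain. Pyruvate kinase/lactate dehydrogenase-coupled system with inhibitor (in water, or DMSO made up with water) preincubated 5 min before adding ATP. NADH oxidation followed photometrically. Final volume 2.95 mL. At least four roughly log-equidistant concentrations, each in duplicate or triplicate. IC50 from linear regression of % inhibition against log concentration.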

For assay [2], the species on record is Bos taurus. The assay is described as follows: Inhibition of beef-brain Na(+)/K(+) ATPase assessed as oxidation of NADH using ATP substrate at 5 uM preincubated for 5 mins relative to digitoxigenin.
For assay [3], the species on record is Canis lupus familiaris. The assay is described as follows: Inhibition of dog-heart microsomal Na(+)/K(+) ATPase using ATP substrate. The method, boiled down: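 Microsomal enzyme from frozen dog heart in Tris-HCl pH 7.4 containing MgCl2, KCl and NaCl. Preincubated with inhibitor for 5 min, then pyruvate kinase, lactate dehydrogenase, phosphoenolpyruvate and NADH added. Reaction started with ATP; NADH oxidation read photometrically. At least four log-spaced concentrations, each in duplicate or triplicate. Linear regression of % inhibition against log concentration.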

Regarding `C=CC[C@@]1(O)CC[C@@]2(C)[C@H](CC[C@@H]3[C@@H]2CC[C@]2(C)[C@@H](C4=CC(=O)OC4)CC[C@]32O)C1`, the ID50 in assay [1] amounted to 5.81 µmol.
Turning to `C=C[C@@]1(O)CC[C@@]2(C)[C@H](CC[C@@H]3[C@@H]2CC[C@]2(C)[C@@H](C4=CC(=O)OC4)CC[C@]32O)C1`, the ID50 in assay [1] turned out to be 6.68 µmol.
Same read-out and setting: the same measure for `CC[C@@]1(O)CC[C@@]2(C)[C@H](CC[C@@H]3[C@@H]2CC[C@]2(C)[C@@H](C4=CC(=O)OC4)CC[C@]32O)C1`: 6.4 µmol.
On the same count and under the same terms, the same measure for `C[C@]12CC[C@](O)(CC(O)CO)C[C@H]1CC[C@@H]1[C@@H]2CC[C@]2(C)[C@@H](C3=CC(=O)OC3)CC[C@]12O` (some centres not stated): 2.34 µmol.
For `C[C@]12CC[C@@]3(CO3)C[C@H]1CC[C@@H]1[C@@H]2CC[C@]2(C)[C@@H](C3=CC(=O)OC3)CC[C@]12O`, the fold change (FC) in assay [2] turned out to be 100. In addition, the ID50 in assay [3] was determined as 0.275 µmol; in assay [1] it was 0.71 µmol.
For `C[C@]12CC[C@H](O)C[C@H]1CC[C@@H]1[C@@H]2CC[C@]2(C)[C@@H](C3=CC(=O)OC3)CC[C@]12O`, the ID50 in assay [3] was 0.035 µmol; in assay [1], 0.096 µmol.
For the compound `C=CC[C@]1(O)CC[C@@]2(C)[C@H](CC[C@@H]3[C@@H]2CC[C@]2(C)[C@@H](C4=CC(=O)OC4)CC[C@]32O)C1`, the fold change (FC) in assay [2] came out at 100. Moreover, the ID50 in assay [3] turned out to be 0.55 µmol; in assay [1] it was 1.25 µmol.
With `C[C@]12CC[C@](O)(C3CO3)C[C@H]1CC[C@@H]1[C@@H]2CC[C@]2(C)[C@@H](C3=CC(=O)OC3)CC[C@]12O` (some centres not stated), the ID50 in assay [1] came out at 3.17 µmol.
`C[C@]12CC[C@]3(CO3)C[C@H]1CC[C@@H]1[C@@H]2CC[C@]2(C)[C@@H](C3=CC(=O)OC3)CC[C@]12O`: the ID50 in assay [1] was 0.74 µmol.
On the same count and under the same terms, the same measure for `C[C@]12CC[C@](O)(c3ccccc3)C[C@H]1CC[C@@H]1[C@@H]2CC[C@]2(C)[C@@H](C3=CC(=O)OC3)CC[C@]12O`: 5.81 µmol.
Take `C[C@]12CC[C@@](O)(CC(O)CO)C[C@H]1CC[C@@H]1[C@@H]2CC[C@]2(C)[C@@H](C3=CC(=O)OC3)CC[C@]12O` (some centres not stated): the fold change (FC) in assay [2] is 100. The values for the ID50 in assay [3] and in assay [1] were 4.44 µmol and 7.66 µmol, respectively.
With `C[C@]12CC[C@@H](O)C[C@H]1CC[C@@H]1[C@@H]2CC[C@]2(C)[C@@H](C3=CC(=O)OC3)CC[C@]12O`, the ID50 in assay [1] turned out to be 1.17 µmol.
As for `C[C@]12CC[C@@](O)(C(O)CO)C[C@H]1CC[C@@H]1[C@@H]2CC[C@]2(C)[C@@H](C3=CC(=O)OC3)CC[C@]12O` (some centres not stated), the fold change (FC) in assay [2] amounted to 100. Moreover, the ID50 in assay [3] is 7.8 µmol; in assay [1] it was 15.4 µmol.
The like results for `C[C@]12CC[C@@](O)(C3CO3)C[C@H]1CC[C@@H]1[C@@H]2CC[C@]2(C)[C@@H](C3=CC(=O)OC3)CC[C@]12O` (some centres not stated) were, in that order, 100, 1.1 µmol and 2.03 µmol.
The corresponding values for `C#C[C@]1(O)CC[C@@]2(C)[C@H](CC[C@@H]3[C@@H]2CC[C@]2(C)[C@@H](C4=CC(=O)OC4)CC[C@]32O)C1` are 100, 0.12 µmol and 0.25 µmol.
With `C#C[C@@]1(O)CC[C@@]2(C)[C@H](CC[C@@H]3[C@@H]2CC[C@]2(C)[C@@H](C4=CC(=O)OC4)CC[C@]32O)C1`, the ID50 in assay [1] was determined as 2.11 µmol.
As for `C[C@@]1(O)CC[C@@]2(C)[C@H](CC[C@@H]3[C@@H]2CC[C@]2(C)[C@@H](C4=CC(=O)OC4)CC[C@]32O)C1`, the ID50 in assay [1] was determined as 11.4 µmol.
Same read-out and setting: with `C[C@]12CC[C@](O)(CC3CO3)C[C@H]1CC[C@@H]1[C@@H]2CC[C@]2(C)[C@@H](C3=CC(=O)OC3)CC[C@]12O` (some centres not stated) the figure was 4.06 µmol.
On to `C=C[C@]1(O)CC[C@@]2(C)[C@H](CC[C@@H]3[C@@H]2CC[C@]2(C)[C@@H](C4=CC(=O)OC4)CC[C@]32O)C1`, for which the fold change (FC) in assay [2] came out at 100. Also, the ID50 turned out to be 0.092 µmol in assay [3] and 0.31 µmol in assay [1].
The corresponding values for `CC[C@]1(O)CC[C@@]2(C)[C@H](CC[C@@H]3[C@@H]2CC[C@]2(C)[C@@H](C4=CC(=O)OC4)CC[C@]32O)C1` are 100, 0.73 µmol and 2.15 µmol.
For `C[C@]12CC[C@](O)(C(O)CO)C[C@H]1CC[C@@H]1[C@@H]2CC[C@]2(C)[C@@H](C3=CC(=O)OC3)CC[C@]12O` (some centres not stated), the ID50 in assay [1] was 1.7 µmol.
On to `C[C@]12CC[C@@](O)(CC3CO3)C[C@H]1CC[C@@H]1[C@@H]2CC[C@]2(C)[C@@H](C3=CC(=O)OC3)CC[C@]12O` (some centres not stated), for which the fold change (FC) in assay [2] came out at 100. Besides, the ID50 in assay [3] amounted to 1.69 µmol; in assay [1] it was 3.65 µmol.
With `C[C@]1(O)CC[C@@]2(C)[C@H](CC[C@@H]3[C@@H]2CC[C@]2(C)[C@@H](C4=CC(=O)OC4)CC[C@]32O)C1`, the fold change (FC) in assay [2] is 100. Besides, the ID50 in assay [3] is 0.32 µmol; in assay [1], 0.92 µmol.
On to `C[C@]12CC[C@@](O)(c3ccccc3)C[C@H]1CC[C@@H]1[C@@H]2CC[C@]2(C)[C@@H](C3=CC(=O)OC3)CC[C@]12O`, for which, in assay [2], the fold change (FC) was determined as 100. For the same compound, the ID50 in assay [3] was determined as 0.6 µmol; in assay [1], 2.11 µmol.
